Converted amounts (≈) assume the structure as drawn.
Key:
[1] = tested on: Mycobacterium avium-intracellulare; experiment: Antimycobacterial activity against Mycobacterium avium-intracellulare isolate 1956 after 8 days by resazurin microtiter based colorimetric assay; assay type: functional; conditions: isolate 1956, 192 h
Outline: (§1)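 Resazurin microtiter plate MIC, read by visual scan for growth, in Mueller Hinton II broth. Strains include clinical isolates of M. abscessus complex, M. chelonae, M. avium, M. intracellulare, M. xenopi, P. aeruginosa PAO-1 and S. aureus ATCC 25923.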

Mycobacteroides chelonae = experiment: Antimycobacterial activity against Mycobacterium chelonae ATCC 35752 after 8 days by resazurin microtiter based colorimetric assay; assay type: functional; conditions: ATCC 35752, 192 h; outline: as §1
Mycobacterium avium = experiment: Antimycobacterial activity against Mycobacterium avium isolate 104 after 8 days by resazurin microtiter based colorimetric assay; assay type: functional; conditions: isolate 104, 192 h
Outline: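 M. avium 104 MICs were read by resazurin microtiter colorimetric assay in 96-well plates, with growth scored visually, in Mueller Hinton II medium.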

[2] = Antimycobacterial activity against Mycobacterium bolletii ATCC 14472 after 8 days by resazurin microtiter based colorimetric assay; assay type: functional; conditions: Mycobacteroides abscessus, ATCC 14472, 192 h; outline: as §1
[3] = tested on: Mycobacterium tuberculosis; experiment: Antimycobacterial activity against Mycobacterium tuberculosis H37Rv MC2-6206 after 8 days by resazurin microtiter based colorimetric assay; assay type: functional; conditions: H37Rv MC2-6206, 192 h
Outline: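 MIC was measured by resazurin microtiter colorimetric assay with visual growth scoring. Medium was 7H9-ADC–0.05% tyloxapol with 0.2% casaminoacids, 48 µg/ml pantothenate and 50 µg/ml L-leucine.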

Mycobacterium xenopi = experiment: Antimycobacterial activity against wild type Mycobacterium xenopi isolate 4042 after 8 days by resazurin microtiter based colorimetric assay; assay type: functional; conditions: isolate 4042, 192 h; outline: as §1
[4] = tested on: Mycobacteroides abscessus; experiment: Antimycobacterial activity against Mycobacterium abscessus ATCC 19977 after 8 days by resazurin microtiter based colorimetric assay; assay type: functional; conditions: ATCC 19977, 192 h; outline: as §1
[5] = tested on: Mycolicibacterium smegmatis; experiment: Antimycobacterial activity against Mycobacterium smegmatis isolate MC2 155 after 8 days by resazurin microtiter based colorimetric assay; assay type: functional; conditions: str. MC2 155, 192 h
[6] = Antimycobacterial activity against Mycobacterium massiliense isolate CRM0019 after 8 days by resazurin microtiter based colorimetric assay; assay type: functional, Mycobacterium abscessus subsp. massiliense; conditions: Mycobacteroides abscessus, isolate CRM0019, 192 h; outline: as §1
[7] = Antimycobacterial activity against Mycobacterium massiliense isolate CIP108297 after 8 days by resazurin microtiter based colorimetric assay; assay type: functional, Mycobacterium abscessus subsp. massiliense; conditions: Mycobacteroides abscessus, isolate CIP108297, 192 h; outline: as §1
[8] = tested on: Mycobacteroides abscessus; experiment: Antimycobacterial activity against Mycobacterium abscessus isolate DCI 21 after 8 days by resazurin microtiter based colorimetric assay; assay type: functional; conditions: isolate DCI 21, 192 h; outline: as §1
[9] = tested on: Mycobacteroides abscessus; experiment: Bactericidal activity against Mycobacterium abscessus after 8 days by resazurin microtiter based colorimetric assay; assay type: functional
Outline: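 MBC90 found by subculturing from the MIC wells onto 7H11 agar. Value is the lowest concentration cutting CFU by 90% versus the inoculum.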

Staphylococcus aureus = experiment: Antibacterial activity against Staphylococcus aureus ATCC 25923 after 8 days by resazurin microtiter based colorimetric assay; assay type: functional; conditions: ATCC 25923, 192 h; outline: as §1
Pseudomonas aeruginosa = experiment: Antibacterial activity against Pseudomonas aeruginosa PAO1 after 8 days by resazurin microtiter based colorimetric assay; assay type: functional; conditions: PAO1, 192 h; outline: as §1

Row | Structure (SMILES) | MIC [1] [µg/mL] | MIC (Mycobacteroides chelonae) [µg/mL] | MIC (Mycobacterium avium) [µg/mL] | MIC [2] [µg/mL] | MIC [3] [µg/mL] | MIC (Mycobacterium xenopi) [µg/mL] | MIC [4] [µg/mL] | MIC [5] [µg/mL] | MIC [6] [µg/mL] | MIC [7] [µg/mL] | MIC [8] [µg/mL] | MBC90 [9] [µg/mL] | MIC (Staphylococcus aureus) [µg/mL] | MIC (Pseudomonas aeruginosa) [µg/mL]
1 | O=C(NCC12CC3CC(CC(C3)C1)C2)c1cc2ccccc2[nH]1 | > 32 | 1 (≈ 3.24 µM) | > 32 | 2 (≈ 6.48 µM) | > 5 | 4 (≈ 13 µM) | 2 (≈ 6.48 µM) | > 20 | > 32 | 2 (≈ 6.48 µM) | 2 (≈ 6.48 µM) |  |  | 
2 | Cc1cc(C)c2cc(C(=O)NC3CCC(C)CC3)[nH]c2c1 (mixture of isomers) | > 32 | ≤ 0.06 | > 32 | ≤ 0.06 | 0.31 | 0.5 to 1 | ≤ 0.06 | > 20 | ≤ 0.06 | ≤ 0.06 | ≤ 0.06 | 0.03 | > 160 | > 160
3 | Cc1cc(C)c2cc(C(=O)NC3CCCC3)[nH]c2c1 | > 32 | 2 (≈ 7.8 µM) | > 32 | 2 (≈ 7.8 µM) | 2.5 (≈ 9.75 µM) | 8 to 16 (≈ 31.2 to 62.4 µM) | 4 (≈ 15.6 µM) | 5 (≈ 19.5 µM) | 8 (≈ 31.2 µM) | 8 (≈ 31.2 µM) | 4 (≈ 15.6 µM) |  |  | 
4 | CCC12CC3CC(C1)CC(NC(=O)c1cc4ccccc4[nH]1)(C3)C2 | > 32 | > 32 | > 32 | > 32 | 1.25 (≈ 3.88 µM) | 1 to 2 (≈ 3.1 to 6.2 µM) | > 32 | > 20 | > 32 | > 32 | > 32 |  |  | 
5 | CCCCCCCNC(=O)c1cc2ccccc2[nH]1 |  | > 32 |  | > 32 | > 10 |  | > 32 | > 25 | > 32 | > 32 | > 32 |  |  | 
6 | Cc1cc(C)c2cc(C(=O)NC3C4CC5CC(C4)CC3C5)[nH]c2c1 (stereo unspecified) | > 32 | > 32 | > 32 | > 32 | 0.04 (≈ 0.124 µM) | 0.5 to 1 (≈ 1.55 to 3.1 µM) | > 32 | > 20 | > 32 | > 32 | > 32 |  |  | 
7 | O=C(NCc1cccc(Cl)c1)c1cc2ccccc2[nH]1 |  | > 32 |  | > 32 | > 5 |  | > 32 | > 20 | > 32 | > 32 | > 32 |  |  | 
8 | O=C(NC1CCCC1)c1cc2ccccc2[nH]1 |  | > 32 |  | > 32 | > 10 |  | > 32 | > 25 | > 32 | > 32 | > 32 |  |  | 
9 | O=C(NC1CCCCC1)c1cc2ccccc2[nH]1 |  | > 32 |  | > 32 | > 10 |  | > 32 | > 25 | > 32 | > 32 | > 32 |  |  | 
10 | CC1CCC(NC(=O)c2cc3ccccc3[nH]2)CC1 (mixture of isomers) | > 32 | 16 | > 32 | 16 | 5 | 16 | > 32 | 12.5 | 16 | 16 | > 32 |  |  | 
11 | Cc1cc(C)c2cc(C(=O)NCc3cccc(Cl)c3)[nH]c2c1 |  | > 32 |  | > 32 | > 5 |  | > 32 | > 20 | > 32 | > 32 | > 32 |  |  | 
12 | O=C(NC1CCCCCCC1)c1cc2ccccc2[nH]1 | > 32 | > 32 | > 32 | 32 (≈ 118 µM) | 0.39 (≈ 1.44 µM) | 2 (≈ 7.4 µM) | > 32 | 25 (≈ 92.5 µM) | 32 (≈ 118 µM) | > 32 | > 32 |  |  | 
13 | CCCCCCCNC(=O)c1cc2c(C)cc(C)cc2[nH]1 | > 32 | > 32 | > 32 | 32 (≈ 112 µM) | > 5 | > 32 | > 32 | 5 (≈ 17.5 µM) | > 32 | > 32 | > 32 |  |  | 

— ChEMBL document CHEMBL4033721, “Design, synthesis and evaluation of indole-2-carboxamides with pan anti-mycobacterial activity” (Bioorg Med Chem, 2017)
